The list is not random: actives were taken first. Their share in the collection is about 2.6%.
FGF22 binding = binders of human FGF22 protein, primary screen, FGF22 synaptogenesis inhibitor project, biophysical, thermal shift, single point; activity (Tm shift, normalised), % at 9.99 µM; recombinant FGF22 thermal shift, SYPRO orange fluorescence; percent of sucrose octasulfate shift, DMSO zero; 340,000 tested, 1.5% active; Fibroblast growth factor 22 (Homo sapiens), Q9HCT0;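 active = mean Tm shift, scaled 0 neutral to 100 positive control, at about 1.3% or above, every replicate too, limit read from the data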
Target sequence (Q9HCT0 whole entry, looked up): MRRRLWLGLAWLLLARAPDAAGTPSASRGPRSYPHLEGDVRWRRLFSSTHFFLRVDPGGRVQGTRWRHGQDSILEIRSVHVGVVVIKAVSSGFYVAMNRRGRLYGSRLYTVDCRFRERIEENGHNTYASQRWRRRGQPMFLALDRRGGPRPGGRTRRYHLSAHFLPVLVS
SIRT5 inh = SIRT5 desuccinylase inhibitors, primary screen, biochemical, fluorescence imaging, single point, set 5; inhibition, % at 15 µM; AID 652115, 2013; NAD-dependent protein deacylase sirtuin-5, mitochondrial (Homo sapiens), Q9NXA8; Purified SirT5, succinyl-peptide AMC, trypsin-coupled fluorescence; 330,000 tested, 1.1% active; in the data active = inhibition above about 15%
Casp6 inh = human caspase-6 inhibitors, primary screen, biochemical, VEID-R110 fluorescence, single point, set 2. 350,000 tested, 0.53% active. P55212. purified caspase-6, Z-VEID-R110 cleavage fluorescence. inhibition, % at 12.5 µM;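 active = mean inhibition across replicates at least about 35%, with every replicate also reaching that limit, limit read from the data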;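 also: 0% = median of neutral control wells and 100% = no fluorescence left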
NSD2 HMT inh = NSD2 histone methyltransferase inhibitors, primary screen, biochemical, AlphaScreen, single concentration, set 2; NSD2 peptide methylation, 120 min; Histone-lysine N-methyltransferase NSD2 (Homo sapiens), O96028; AID 743445, 2014; inhibition, % at 12.5 µM; 310,000 tested, 0.54% active; in the data active = inhibition above about 50%
UCH37 inh = inhibitors of human UCH37 deubiquitinase, primary screen, biochemical, Ub-AMC cleavage, fluorescence | Ubiquitin carboxyl-terminal hydrolase isozyme L5 (Homo sapiens), Q9Y5K5 | purified proteasome/UCH37 | inhibition, % (test concentration not listed) | 330,000 tested, 0.33% active;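 active = mean inhibition over replicate wells above about 20%, limit read from the data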;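 also: 0% = compound-free wells with enzyme and 100% = wells lacking proteasome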
Target sequence (Q9Y5K5 whole entry, looked up): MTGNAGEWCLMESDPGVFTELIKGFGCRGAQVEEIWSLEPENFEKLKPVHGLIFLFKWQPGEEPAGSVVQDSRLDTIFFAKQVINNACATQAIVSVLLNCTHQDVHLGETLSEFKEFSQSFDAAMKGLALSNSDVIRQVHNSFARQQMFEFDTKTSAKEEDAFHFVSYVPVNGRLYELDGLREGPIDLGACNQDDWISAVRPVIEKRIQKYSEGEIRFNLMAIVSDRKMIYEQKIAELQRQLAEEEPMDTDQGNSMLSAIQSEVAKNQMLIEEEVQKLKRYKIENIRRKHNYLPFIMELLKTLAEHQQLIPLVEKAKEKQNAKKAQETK
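Schedule: 30 min plus 25 min, room temperature / Material: human UCH37 within purified proteasomes / Technique: AMC fluorescence intensity at 355/460 nm / Buffer or medium: pH 7.4 Tris-HCl (50 mM) with ovalbumin, ATP-MgCl2, DTT / Controls: wells without proteasome as full block, compound-free enzyme plus substrate as uninhibited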
The depositor's hits bear a star; . = no result given.

SMILES	FGF22 binding	SIRT5 inh	Casp6 inh	NSD2 HMT inh	UCH37 inh
COc1ccc(CN(C)C[C@H]2Oc3ccc(NC(=O)C4CC4)cc3C(=O)N([C@@H](C)CO)C[C@@H]2C)cc1	0	-1	0	.	.
C[C@@H]1CN([C@H](C)CO)C(=O)c2cc(NC(=O)Nc3ccc(C(F)(F)F)cc3)ccc2O[C@H]1CN(C)C(=O)Nc1ccc2c(c1)OCO2	0	5	-1	.	.
Nc1[nH]c(=O)[nH]c(=O)c1N=Cc1ccccc1	.	.	.	-1	.
CCC(=O)N1CC2(CCN(C(=O)Nc3ccccc3F)CC2)c2c([nH]c3cc(OC)ccc23)[C@@H]1CO	0	2	2	.	.
Oc1[nH]c2ccc(Br)cc2c1N=Nc1ccc(C(F)(F)F)cn1	44*	-1	-1	-1	2
C[C@H]1CCCCO[C@H](CN(C)C(=O)Nc2cccc3ccccc23)[C@@H](C)CN([C@@H](C)CO)C(=O)c2cc(NC(=O)Nc3ccc4c(c3)OCO4)ccc2O1	12*	8	-2	.	.
COc1ccc(-c2nn(-c3ccccc3)cc2/C=C2/SC(=S)N(CCC(=O)O)C2=O)cc1	0	5	47*	-2	9
CC1CC(C)CN(C(=O)COC(=O)Cc2ccc(Br)cc2)C1 (configuration not stated)	0	-3	0	-5	1
CO[C@@H]1CN(C)C(=O)c2ccc(NC(=O)Nc3ccccc3Cl)cc2OC[C@@H](C)N(S(=O)(=O)CC(F)(F)F)C[C@H]1C	0	4	0	.	.
O=C(NNC(=O)C1CCN(S(=O)(=O)c2ccccc2)CC1)c1ccccc1O	0	-2	-6	-2	-21
Cc1ccc(NC(=O)c2ccccc2Cl)cc1-n1cnnn1	44*	-1	4	-2	2
COc1cccc(NC(=O)C(c2ccccc2)N2CCN(c3ccccn3)CC2)c1 (configuration not stated)	0	-3	0	0	4
C/C=C/c1ccc2c(c1)O[C@H](CN(C)CC1CCOCC1)[C@@H](C)CN([C@@H](C)CO)S2(=O)=O	0	1	-3	.	.
C[C@H]1CCCCO[C@@H](CN(C)C(=O)Nc2ccccc2)[C@@H](C)CN([C@@H](C)CO)C(=O)c2cc(NC(=O)NC3CCCCC3)ccc2O1	.	4	-1	.	.
O=C(Nc1nccs1)c1ccccn1	43*	-5	0	-31	1
COc1cc(C(=O)NCCOc2cccc3cccnc23)cc(OC)c1OC	0	-7	-9	-3	2
Cc1n[nH]c(=O)nc1N/N=C/c1ccco1	44*	2	2	-3	.
C[C@@H](O)C#Cc1ccc([C@H]2[C@H](CO)N3CCCCN(CC4CC4)C[C@@H]23)cc1	0	21*	6	.	.
CC(NC(=O)Nc1ccc(Cl)cc1)C1CCCO1 (configuration not stated)	43*	-1	-1	-3	6
CC(C)C[C@H](NC(=O)c1nc[nH]c1C(=O)NC1CCNCC1)C(=O)OC(C)(C)C	0	17*	6	.	-6
CCOc1ccc2nc(SCC(=O)Nc3cc(C)on3)c(C)cc2c1	0	81*	6	-2	1
CCc1ccc(NC(=O)C2CC(=O)N=C(N)S2)cc1 (configuration not stated)	.	.	.	-2	4
Clc1cc(Br)ccc1OCCOCCN1CCOCC1	.	.	.	-9	29*
COc1ccccc1S(=O)(=O)N(C)C[C@@H]1Oc2cc(C#CCC(C)C)ccc2S(=O)(=O)N([C@@H](C)CO)C[C@@H]1C	.	28*	-2	.	.
CCOCCCNC(=O)C(c1ccc(Cl)cc1)N(Cc1cccs1)C(=O)c1ccccn1 (configuration not stated)	1	18*	2	-7	6
SMILES	FGF22 binding	SIRT5 inh	Casp6 inh	NSD2 HMT inh	UCH37 inh
Cc1[nH]c2ccccc2c1C=NNC(=O)C1CC1(c1ccccc1)c1ccccc1 (configuration not stated)	.	.	.	.	-5
O=C(CCC(=O)OCc1ccc(C(=O)Oc2ccc(Cl)cc2)cc1)Nc1ccccc1	.	.	.	-3	-2
C[C@H](CO)N1C[C@H](C)[C@H](CN(C)S(=O)(=O)c2ccc3c(c2)OCCCO3)OCc2cnnn2CCCC1=O	0	-1	-4	.	.
COc1ccc(CN(C)C[C@@H]2OCCCC[C@H](C)Oc3ccc(NC(=O)Nc4ccc(C(F)(F)F)cc4)cc3C(=O)N([C@@H](C)CO)C[C@@H]2C)cc1	-1	9	-1	.	.
CCN(CC)C(=O)CSc1nc2ccccc2c(=O)n1CC	.	.	.	2	.
O=C(CN1C(=O)COc2ccccc21)NNC(=O)Nc1ccccc1F	0	26*	4	11	-2
COC(=O)c1cccc(N(C(=O)c2ccco2)C(C(=O)NC2CCCC2)c2ccc(N3CCOCC3)cc2)c1 (configuration not stated)	42	9	1	1	1
COc1ccc(S(=O)(=O)Nc2ccc3c(c2)C(=O)N([C@H](C)CO)C[C@H](C)[C@@H](CN(C)Cc2ccc(C(=O)O)cc2)OCCCC[C@H](C)O3)cc1	0	-1	2	.	.
CC(C)CC1C(=O)N(Cc2cn(CC3CCCCC3)nn2)CCS(=O)(=O)N1Cc1ccc(-c2ccc(Cl)c(Cl)c2)cc1 (configuration not stated)	.	19*	-3	.	.
O=C(N=C1SC2CS(=O)(=O)CC2N1c1ccc(F)cc1F)C1CC1 (configuration not stated)	0	17*	2	1	1
CC(=O)Nc1ccc(S(=O)(=O)Nc2nc3ccccc3nc2Nc2cccc(O)c2)cc1	.	5	3	.	3
O=C(Cn1c(-c2ccccc2)c[n+]2ccsc12)c1ccc([N+](=O)[O-])cc1	43*	-1	-2	5	1
Cc1c(-c2ccc(OCCN3CCOCC3)cc2)c(=O)oc2ccc3ccccc3c12	0	19*	-3	.	.
COc1ccc(C(=O)OCCN2CCCCC2)cc1	0	25*	-4	13	4
COc1cccc(S(=O)(=O)Nc2ccc3c(c2)[C@H]2C[C@@H](CC(=O)NC4CCCCC4)O[C@H](CO)[C@H]2O3)c1	0	3	64*	.	.
COc1cc(NCCCC(C)N)c2ncccc2c1 (configuration not stated)	.	.	.	141*	-1
O=c1c2ccccc2[nH]c2ccc(O)cc12	0	-1	38*	1	-346
O=C1NNC(c2ccccc2)=N/C1=C\c1ccccc1	0	-2	5	35	23*
O=c1cc(-c2ccc(O)cc2)oc2c(-c3c(O)cc(O)c4c(=O)cc(-c5ccc(O)cc5)oc34)c(O)cc(O)c12	0	.	11	.	7
